Experimental findings from ChEMBL document CHEMBL5653623 (J Pharmacol Exp Ther, 2015) are described below.

Calls of active or inactive are those of the source. No cut-off for these calls is given here.

Data set [1] in a line: Unbound fraction in C57Bl/6 mouse brain. It counts as ADME, tissue-based. The essentials:
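Plasma and brain binding were determined by equilibrium dialysis at 1 μM.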

The target of data set [2] is Leucine-rich repeat serine/threonine-protein kinase 2 (Mus musculus) (UniProt Q5S006). Nature of the data set: In vivo inhibition of LRRK2 in C57Bl/6 mouse brain assessed as reduction in pSer935 LRRK2 at 10 to 120 mg/kg administered for 11 days and measured for 8 to 24 hrs by Western blotting analysis. It counts as functional, organism-based. Conditions: dose 10-120 mg/kg, time 11.0 day. The essentials:
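Male C57Bl/6 mice, singly housed on a reversed light cycle. Fed drug diet targeted to 3, 10, 30, 60 or 120 mg/kg/day (assuming 3 g/day intake), or untreated diet, for 11 days. Killed 4, 8 or 24 h after dark-cycle onset, n = 5 per group. Cortex immunoblotted for pSer935/total LRRK2 and total LRRK2/GAPDH. Total LRRK2 detected with MJFF2 antibody.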

The nature of data set [3]: Effect on spontaneous locomotor activity in C57Bl/6 mouse assessed as distance traveled administered for 11 days by truScan photo beam activity system analysis. The format is toxicity. Conditions: in vivo, 264 h, time 11 day. The essentials:
(§1)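 Male C57Bl/6 mice, singly housed on a reversed 12 h light cycle, were fed diet formulated to give 3, 10, 30, 60 or 120 mg/kg/day (assumes 3 g/day intake) or untreated diet for 11 days. Body weight and food intake were monitored. Spontaneous locomotion and rearing were recorded over 60 min. On day 11, mice were euthanized 4, 8 or 24 h after dark onset and plasma and brain drug levels measured; n = 5 per group.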

For data set [4], the system named is Mus musculus. Nature of the data set: Effect on histological changes in 20 weeks old MitoPark mouse lung assessed as slight enlargement of alveolar epithelial cells at 30 mg/kg/day administered for 15 weeks by hematoxylin and eosin staining based microscopic analysis. It counts as functional, organism-based. Summed up:
(§2)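 MitoPark mice were fed diet targeting 30 mg/kg/day or vehicle for 15 weeks and euthanized at 20 weeks of age (n=5/group). Kidney and lung were fixed in 10% neutral buffered formalin, paraffin-embedded, sectioned at 5 µm, H&E-stained and examined microscopically.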

Data set [5] concerns the target Dual specificity protein kinase CLK2 (Homo sapiens, UniProt P49760). Put plainly: Inhibition of CLK2 (unknown origin).
Data set [6] deals with T1, Dual specificity protein kinase TTK (Homo sapiens, UniProt P33981).
T1 sequence (P33981 whole entry): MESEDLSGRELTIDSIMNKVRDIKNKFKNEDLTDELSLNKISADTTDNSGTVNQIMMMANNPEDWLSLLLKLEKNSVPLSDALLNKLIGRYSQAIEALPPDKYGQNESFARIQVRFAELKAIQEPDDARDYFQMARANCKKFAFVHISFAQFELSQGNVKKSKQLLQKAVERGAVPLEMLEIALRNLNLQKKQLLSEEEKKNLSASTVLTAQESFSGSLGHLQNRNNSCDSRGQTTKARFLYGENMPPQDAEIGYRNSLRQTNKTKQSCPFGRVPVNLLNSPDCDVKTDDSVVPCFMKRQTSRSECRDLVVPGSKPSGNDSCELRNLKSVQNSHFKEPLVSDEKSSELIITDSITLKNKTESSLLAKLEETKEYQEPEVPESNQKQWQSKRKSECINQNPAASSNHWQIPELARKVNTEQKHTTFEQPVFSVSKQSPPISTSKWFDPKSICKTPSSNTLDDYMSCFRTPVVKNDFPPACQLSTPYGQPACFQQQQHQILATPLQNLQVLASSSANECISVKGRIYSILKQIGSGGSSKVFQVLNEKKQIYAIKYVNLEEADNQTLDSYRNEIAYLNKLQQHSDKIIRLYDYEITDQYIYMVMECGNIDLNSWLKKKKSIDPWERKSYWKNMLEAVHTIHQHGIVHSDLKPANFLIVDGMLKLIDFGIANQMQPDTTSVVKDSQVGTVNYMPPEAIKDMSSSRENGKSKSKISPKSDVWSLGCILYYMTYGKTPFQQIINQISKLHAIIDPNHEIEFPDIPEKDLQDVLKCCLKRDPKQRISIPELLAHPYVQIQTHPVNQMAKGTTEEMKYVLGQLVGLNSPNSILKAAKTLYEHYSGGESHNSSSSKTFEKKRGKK
Nature of the data set: Inhibition of TTK (unknown origin).

The subject of data set [7] is Mus musculus. Put plainly: Effect on histological changes in 20 weeks old MitoPark mouse kidney assessed as accumulation of pigment in renal cortical tubules at 30 mg/kg/day administered for 15 weeks by hematoxylin and eosin staining based microscopic analysis. The format is functional, organism-based. The essentials: as §2
Data set [8] deals with Leucine-rich repeat serine/threonine-protein kinase 2 (Mus musculus) (UniProt Q5S006). Put plainly: In vivo inhibition of LRRK2 in 20 weeks old MitoPark mouse kidney assessed as reduction in total LRRK2 protein level at 30 mg/kg/day administered for 15 weeks by Western blotting analysis. It counts as functional, organism-based. The essentials:
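MitoPark mice on drug-containing diet targeted to 30 mg/kg/day from 5 weeks of age, with the diet reformulated every 3 weeks to hold the target. Untreated-diet MitoPark and wild-type littermate controls. Killed by CO2 at 20 weeks of age. Lung and kidney taken from 5 mice per group for pSer935 and total LRRK2 immunoblots.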
(In general: A western blot detects proteins with antibodies after separation by electrophoresis.)

The target is the same in data set [9]. Put plainly: In vivo inhibition of LRRK2 in C57Bl/6 mouse kidney assessed as total LRRK2 protein level at 30 to 120 mg/kg administered for 11 days and measured after 24 hrs by Western blotting analysis. It counts as functional, organism-based. Conditions: dose 30-120 mg/kg, time 11.0 day. Summed up:
(§3)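 Same 11-day in-diet design in male C57Bl/6 mice: 3-120 mg/kg/day or untreated diet, killed 4, 8 or 24 h after dark-cycle onset, n = 5 per group. Kidneys dissected for Western blot of pSer935 and total LRRK2, with total LRRK2 detected by MJFF-2 antibody.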

Data set [10] shares this target. Put plainly: In vivo inhibition of LRRK2 in C57Bl/6 mouse kidney assessed as total LRRK2 protein level at 10 to 120 mg/kg administered for 11 days and measured after 8 hrs by Western blotting analysis. Particulars: dose 10-120 mg/kg, time 11.0 day. The format is functional, organism-based. The essentials: as §3
Data set [11] shares this target. Nature of the data set: In vivo inhibition of LRRK2 in MitoPark mouse brain assessed as total LRRK2 protein level in presence of MJFF-2 antibody by Western blotting analysis. The format is functional, organism-based. Summed up:
(§4)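 MitoPark mice fed diet targeted to 30 mg/kg/day, or untreated diet, from 5 weeks of age. Cortex collected after 3, 9 or 15 weeks of treatment, n = 10 per group. Blots probed for pSer935 LRRK2, total LRRK2 (MJFF-2 antibody) and GAPDH. pSer935 reported relative to vehicle-diet MitoPark mice.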

A short description of data set [12]: Unbound brain concentration in C57Bl/6 mouse administered for 11 days. It counts as ADME, tissue-based. Particulars: in vivo, 264 h, dose 3-100 mg/kg, time 11 day. The essentials:
as §1

Data set [13] addresses Leucine-rich repeat serine/threonine-protein kinase 2 (Mus musculus) (UniProt Q5S006). Put plainly: In vivo inhibition of LRRK2 in MitoPark mouse assessed as reduction in pSer935 LRRK2 at 30 mg/kg administered for 15 weeks and measured after 24 hrs by Western blotting analysis relative to control. It counts as functional, organism-based. Summed up: as §4
Data set [14] shares this target. Put plainly: In vivo inhibition of LRRK2 in C57Bl/6 mouse brain assessed as decrease in pSer935 LRRK2 at 10 to 100 mg/kg, po measured after 1 hr by Western blotting analysis relative to control. Conditions: dose 10-100 mg/kg. It counts as functional, organism-based. The essentials: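 Male C57Bl/6 mice, 20-25 g. Single oral dose of 1-100 mg/kg suspended in 30% Captisol (10 mL/kg), or vehicle, given 1 h before CO2 euthanasia. Cortex frozen on dry ice and pSer935 LRRK2 read by Western blot. n = 5 per group.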

Sequence of Leucine-rich repeat serine/threonine-protein kinase 2 (Mus musculus) (Q5S006 whole entry): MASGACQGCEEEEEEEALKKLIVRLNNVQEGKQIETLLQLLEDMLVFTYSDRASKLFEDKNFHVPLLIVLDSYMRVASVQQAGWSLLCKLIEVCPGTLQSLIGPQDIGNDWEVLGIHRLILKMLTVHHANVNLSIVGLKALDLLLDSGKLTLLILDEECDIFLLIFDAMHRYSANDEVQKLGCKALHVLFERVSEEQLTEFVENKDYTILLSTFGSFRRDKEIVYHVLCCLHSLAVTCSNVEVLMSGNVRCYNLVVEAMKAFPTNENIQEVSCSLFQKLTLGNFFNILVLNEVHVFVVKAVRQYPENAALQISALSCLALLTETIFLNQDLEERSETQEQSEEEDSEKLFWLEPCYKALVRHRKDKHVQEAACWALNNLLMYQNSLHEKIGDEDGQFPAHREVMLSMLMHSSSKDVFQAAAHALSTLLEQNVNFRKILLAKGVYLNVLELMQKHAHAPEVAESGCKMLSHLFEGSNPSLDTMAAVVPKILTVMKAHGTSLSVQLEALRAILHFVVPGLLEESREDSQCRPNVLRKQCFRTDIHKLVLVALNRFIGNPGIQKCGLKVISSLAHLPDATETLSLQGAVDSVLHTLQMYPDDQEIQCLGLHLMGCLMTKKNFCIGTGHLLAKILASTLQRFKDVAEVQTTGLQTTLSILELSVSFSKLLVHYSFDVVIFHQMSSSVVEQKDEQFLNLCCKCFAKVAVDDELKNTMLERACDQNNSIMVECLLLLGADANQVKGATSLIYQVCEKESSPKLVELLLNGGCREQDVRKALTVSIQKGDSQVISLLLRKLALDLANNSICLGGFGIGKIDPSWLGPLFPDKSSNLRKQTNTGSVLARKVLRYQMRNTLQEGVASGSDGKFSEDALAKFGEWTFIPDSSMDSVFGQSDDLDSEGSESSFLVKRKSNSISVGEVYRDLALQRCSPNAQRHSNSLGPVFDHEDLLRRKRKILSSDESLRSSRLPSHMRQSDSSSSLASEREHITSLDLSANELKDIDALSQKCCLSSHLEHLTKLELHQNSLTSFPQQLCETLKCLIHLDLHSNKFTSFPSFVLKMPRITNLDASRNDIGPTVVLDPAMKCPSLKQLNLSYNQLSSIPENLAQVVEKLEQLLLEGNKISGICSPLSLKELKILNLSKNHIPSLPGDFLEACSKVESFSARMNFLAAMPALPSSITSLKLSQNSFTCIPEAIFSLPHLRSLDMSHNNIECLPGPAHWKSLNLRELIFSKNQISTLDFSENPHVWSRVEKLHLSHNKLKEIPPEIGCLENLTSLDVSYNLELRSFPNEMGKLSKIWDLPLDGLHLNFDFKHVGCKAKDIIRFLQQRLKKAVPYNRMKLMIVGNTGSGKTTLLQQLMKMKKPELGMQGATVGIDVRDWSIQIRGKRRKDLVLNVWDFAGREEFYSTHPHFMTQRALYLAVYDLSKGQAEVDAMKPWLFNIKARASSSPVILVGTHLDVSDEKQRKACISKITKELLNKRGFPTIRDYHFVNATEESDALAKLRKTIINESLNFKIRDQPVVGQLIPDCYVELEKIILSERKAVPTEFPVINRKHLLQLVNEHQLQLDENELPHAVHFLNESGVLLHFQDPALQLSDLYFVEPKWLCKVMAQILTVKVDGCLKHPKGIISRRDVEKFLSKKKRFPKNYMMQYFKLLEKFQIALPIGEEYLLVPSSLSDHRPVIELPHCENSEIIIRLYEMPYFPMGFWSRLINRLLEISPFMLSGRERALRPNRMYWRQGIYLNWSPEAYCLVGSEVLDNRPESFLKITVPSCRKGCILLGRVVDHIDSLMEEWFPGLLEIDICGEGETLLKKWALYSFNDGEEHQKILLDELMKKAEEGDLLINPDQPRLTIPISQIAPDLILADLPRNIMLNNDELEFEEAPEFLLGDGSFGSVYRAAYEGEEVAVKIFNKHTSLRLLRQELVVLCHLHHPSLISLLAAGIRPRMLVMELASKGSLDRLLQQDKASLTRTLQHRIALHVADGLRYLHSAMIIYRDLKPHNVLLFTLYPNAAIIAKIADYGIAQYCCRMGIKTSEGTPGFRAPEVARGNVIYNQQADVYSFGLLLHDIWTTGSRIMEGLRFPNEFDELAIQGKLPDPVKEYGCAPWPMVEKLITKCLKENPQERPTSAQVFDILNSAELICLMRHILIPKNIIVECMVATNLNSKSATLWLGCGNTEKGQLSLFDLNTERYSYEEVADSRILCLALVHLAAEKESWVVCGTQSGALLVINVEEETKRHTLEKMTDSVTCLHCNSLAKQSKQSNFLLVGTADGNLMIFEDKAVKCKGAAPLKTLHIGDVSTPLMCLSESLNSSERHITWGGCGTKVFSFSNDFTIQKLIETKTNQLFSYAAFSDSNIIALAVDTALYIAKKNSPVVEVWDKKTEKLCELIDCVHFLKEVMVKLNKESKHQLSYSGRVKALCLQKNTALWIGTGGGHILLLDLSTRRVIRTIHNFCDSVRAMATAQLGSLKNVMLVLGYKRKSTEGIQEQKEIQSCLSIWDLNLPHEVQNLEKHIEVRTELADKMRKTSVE
Sequence of Dual specificity protein kinase CLK2 (P49760 whole entry): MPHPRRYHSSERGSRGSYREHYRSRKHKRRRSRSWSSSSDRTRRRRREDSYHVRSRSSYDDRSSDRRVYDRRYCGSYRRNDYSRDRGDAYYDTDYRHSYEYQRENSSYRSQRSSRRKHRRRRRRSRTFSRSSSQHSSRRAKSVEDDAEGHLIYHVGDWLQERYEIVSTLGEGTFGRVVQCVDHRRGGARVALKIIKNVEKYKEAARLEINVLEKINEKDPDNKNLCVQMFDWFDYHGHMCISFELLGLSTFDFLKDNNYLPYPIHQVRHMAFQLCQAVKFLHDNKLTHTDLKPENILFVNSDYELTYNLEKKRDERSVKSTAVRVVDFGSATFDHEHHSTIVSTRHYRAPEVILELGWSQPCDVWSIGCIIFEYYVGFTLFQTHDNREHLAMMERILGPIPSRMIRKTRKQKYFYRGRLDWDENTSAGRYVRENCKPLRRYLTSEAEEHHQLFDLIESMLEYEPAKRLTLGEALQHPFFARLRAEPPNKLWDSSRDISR

What is called fraction unbound is the share of the substance not bound to proteins or other matrix. High values mean weak binding, low ones extensive binding. As a reminder, the inhibition is the drop in the measured response relative to a control, in per cent. What is called IC50 is the concentration at which inhibition is half-maximal. Low readings indicate inhibition by little substance, high ones a need for much substance. `C[C@@H]1CN(c2cc(-c3n[nH]c4ccc(OC5(C)CC5)cc34)ncn2)C[C@H](C)O1` [MLi-2]: the fraction unbound in data set [1] amounted to 0.009. For the same compound, the inhibition result in data set [2], in data set [8], in data set [9] and in data set [10] was “Active” each time. Also, in [3], the Activity result is reported as “Non-Toxic”. Also, in the data set with Mus musculus [4], the outcome was Active. Also, the IC50 in data set [5] came out at 605 nM; in data set [6], 935 nM. The outcome in the data set on Mus musculus [7] was inactive. Also, the inhibition entry in data set [11] is “inactive”. In addition, in data set [12], the “Drug uptake(free)” value was “Dose-Dependent Effect”. Also, the inhibition in data set [13] and in data set [14] was above 90% each time.
